Activity calls are given as the source filed them. No cut-off for these calls is given here.

The nature of experiment [1]: (§1) Anticancer activity against mouse 319N1 cells assessed as reduction in cell viability measured after 72 hrs by celltiter-glo assay. The following applies: 319N1, 72 h. It counts as functional, cell-based. An outline of the steps: (§2)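 Cells seeded in duplicate at 10,000 per well in DMEM with 5% FBS and incubated overnight. Compounds were then added as a 10-point dose response. After 72 h, viability was read by CellTiter-Glo luminescence, with the reagent diluted 1:1 in PBS/1% Triton-X. Values were normalized to DMSO-treated cells and IC50 was derived from curve fitting.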
(In general: Cellular ATP, detected with luciferase, serves as a proxy for viable cell number.)

Experiment [2] relates to 518T2. Nature of the experiment: Binding affinity to beta-tubulin in mouse 518T2 cells at 0.1 to 50 uM measured after 1.5 hrs using Alexa Fluor 532 dye by copper-mediated click reaction based SDS PAGE analysis. The class given is cell-based. Conditions: dose microM 0.1-50, time 1.5 hrs. An outline of the steps:
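Competition assay in 518T2 cells (1 million per well, DMEM with 5% FBS). Test analogs in DMSO were dispensed first at 100 nM to 50 μM and the cells plated onto them. The next day, alkyne probe (5 μM) was added for 1.5 h at 37 °C. Lysis was in 1% SDS HEPES buffer, followed by a click reaction with fluorescent azide, SDS-PAGE, and EC50 from displacement of the p50 band.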

Experiment [3] is filed under the species Bos taurus. Nature of the experiment: Binding affinity to bovine brain beta-tubulin assessed as reduction in microtubule growth at 1 uM measured up to 30 mins by microscopic analysis relative to control. On the set-up: scale not given: the % may be the effect or the level left. Conditions: time min <=30. An outline of the steps: (§3)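 Microtubule growth from brain tubulin was imaged by time-lapse DIC microscopy at 30 °C on biotinylated GMPCPP seeds bound to neutravidin coverslips. Frames were taken every 50 ms and averaged in batches of 30; recordings ran about 30 min. Growth rates were quantified per microtubule.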

The subject of experiment [4] is 518T2. Nature of the experiment: Cell cycle arrest in mouse 518T2 cells assessed as increase in accumulation at G2/M-phase at 300 nM measured after 24 hrs by propidium iodide staining based flow cytometry. The class given is functional. An outline of the steps:
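518T2 murine SCLC cells were exposed for 24 h to compound (300 nM) or DMSO vehicle. Cell cycle distribution was then read by flow cytometry.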
On the technique in general: Flow cytometry measures light scatter and fluorescence of single cells or particles in a stream.

Experiment [5] has as its system 518T2. Nature of the experiment: Inhibition of colony formation in mouse 518T2 cells harboring Tubb5 T238A mutant at 400 nM measured after 2 weeks by crystal violet staining based assay. It counts as functional, cell-based. An outline of the steps:
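518T2 cells were transfected with Cas9-sgRNA complexes targeting Tubb5 plus an oligonucleotide repair template encoding T238A, or a sham control. They were selected with compound at 400 nM for 2 weeks, and the plates were then stained with crystal violet to visualize resistant colonies.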

Experiment [6] concerns the target Tubulin beta-3 chain (Homo sapiens) (UniProt Q13509). Nature of the experiment: Binding affinity to recombinant human C-terminal His-tagged beta3-tubulin expressed in insect cells assessed as reduction in microtubule growth up to 10 uM measured up to 30 mins by microscopic analysis. The following applies: dose microM <=10, time min <=30. A digest of the protocol:
(§4)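 Human αβ-tubulin (TUBA1B plus TUBB3 with cleavable C-terminal His-tag) was expressed in Tni insect cells. It was purified by Ni-affinity, TEV cleavage and anion exchange, then kept in BRB80 with 50 μM GTP. Growth was measured by DIC time-lapse at 30 °C on GMPCPP seeds in 144 mM PIPES pH 6.9 buffer with 1 mM GTP and 4% DMSO, over about 30 min. Compound was tested at 1, 5 and 10 μM; growth rates were measured per microtubule over two trials.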

For experiment [7], the system named is 518T2. Nature of the experiment: Binding affinity to beta-tubulin in mouse 518T2 cells measured after 1.5 hrs using diazo biotin azide dye by silver staining based based SDS PAGE analysis. It counts as cell-based. A digest of the protocol: (§5)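 518T2 cells were grown at large scale (100 mg protein per condition) and treated with covalent or non-covalent alkyne probe. Lysates were clicked to 100 μM diazo biotin azide, acetone-precipitated, resolubilized in 4% SDS/PBS, and captured on streptavidin beads for 1 h at 25 °C. Eluates were run on silver-stained SDS-PAGE or analyzed by nano-LC-MS/MS (Orbitrap, HCD). Peptide abundance was normalized to the non-covalent probe sample.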

For experiment [8], the system named is 518T2. Nature of the experiment: Binding affinity to beta-tubulin in mouse 518T2 cells at 0.05 to 50 uM measured after 1.5 hrs using Alexa Fluor 532 dye by copper-mediated click reaction based SDS PAGE analysis. The following applies: dose microM 0.05-50, time 1.5 hrs. The class given is cell-based. An outline of the steps:
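518T2 cells were plated at 1 million per well in DMEM with 5% FBS. The next day, alkyne probe in DMSO was added at 50 nM to 50 μM for 1.5 h at 37 °C in 5% CO2. Cells were washed, lysed in 1% SDS buffer (50 mM HEPES pH 7.4, 10 mM KCl, 2 mM MgCl2, benzonase), click-reacted with Alexa Fluor 532 azide and resolved by SDS-PAGE fluorescence.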

A further experiment concerns 319N1. The description is as §1. It counts as functional, cell-based. An outline of the steps: as §2
Experiment [9] concerns the target Tubulin beta-5 chain (Mus musculus) (UniProt P99024). Nature of the experiment: Binding affinity to beta5-tubulin in mouse 518T2 cells measured after 1.5 hrs by LC-MS/MS analysis. It counts as cell-based. An outline of the steps: as §5
Experiment [10] has the same target. Nature of the experiment: Binding affinity to beta5-tubulin (217 to 241 residues) in mouse 518T2 cells measured after 1.5 hrs by LC-MS/MS analysis. The class given is cell-based. An outline of the steps:
as §5

A short description of experiment [11]: Anticancer activity against mouse 319N1 clone C cells assessed as reduction in cell viability measured after 72 hrs by celltiter-glo assay. It counts as functional, cell-based. Conditions: 319N1, 72 h. An outline of the steps:
as §2

Experiment [12] relates to 518T2. Nature of the experiment: Binding affinity to beta-tubulin in mouse 518T2 cells measured after 1.5 hrs using Alexa Fluor 532 dye by copper-mediated click reaction based SDS PAGE analysis. It counts as cell-based. A digest of the protocol: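 Competition format in 518T2 murine SCLC cells, 1 million per well in DMEM with 5% FBS. Analogs in DMSO (100 nM to 50 μM) were dispensed first and cells plated onto them. Next day alkyne probe 24 (5 μM) was added for 1.5 h at 37 °C, 5% CO2. EC50 was taken from displacement of the 50 kDa band.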

The species named for experiment [13] is Bos taurus. Nature of the experiment: Binding affinity to bovine brain beta-tubulin assessed as reduction in microtubule growth at 0.5 uM measured up to 30 mins by microscopic analysis. The class given is tissue-based. The following applies: time min <=30. A digest of the protocol: as §3
The target in experiment [14] is Tubulin beta-3 chain (Homo sapiens) (UniProt Q13509). Nature of the experiment: Binding affinity to recombinant human C-terminal His-tagged beta3-tubulin expressed in insect cells assessed as reduction in microtubule growth by measuring microtubule growth rate at 10 uM measured up to 30 mins by microscopic analysis (reference value: 0.83 micrometer/min). The following applies: time min <=30. A digest of the protocol:
as §4

Experiment [15] has the same target. Nature of the experiment: Binding affinity to recombinant human C-terminal His-tagged beta3-tubulin expressed in insect cells assessed as reduction in microtubule growth by measuring microtubule growth rate at 1 uM measured up to 30 mins by microscopic analysis (reference value: 0.83 micrometer/min). The following applies: time min <=30. A digest of the protocol:
as §4

The target is the same in experiment [16]. Nature of the experiment: Binding affinity to recombinant human C-terminal His-tagged beta3-tubulin expressed in insect cells assessed as reduction in microtubule growth measured up to 30 mins by microscopic analysis. The following applies: dose microM 1-10, time min <=30. An outline of the steps:
as §4

Tubulin beta-3 chain (Homo sapiens), sequence (Q13509 whole entry): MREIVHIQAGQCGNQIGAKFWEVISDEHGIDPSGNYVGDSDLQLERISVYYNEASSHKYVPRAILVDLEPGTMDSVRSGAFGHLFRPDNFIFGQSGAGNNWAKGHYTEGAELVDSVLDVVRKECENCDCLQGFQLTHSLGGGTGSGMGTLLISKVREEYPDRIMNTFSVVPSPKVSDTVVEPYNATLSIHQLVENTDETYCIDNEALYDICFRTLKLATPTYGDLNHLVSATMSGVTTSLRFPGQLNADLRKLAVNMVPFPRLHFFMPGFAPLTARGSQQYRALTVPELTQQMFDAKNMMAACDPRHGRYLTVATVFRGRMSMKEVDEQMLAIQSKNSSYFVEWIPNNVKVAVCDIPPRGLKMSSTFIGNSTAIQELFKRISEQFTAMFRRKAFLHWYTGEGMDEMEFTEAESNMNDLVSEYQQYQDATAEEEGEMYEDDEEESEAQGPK
Tubulin beta-5 chain (Mus musculus), sequence (P99024 whole entry, the tested form may be a part): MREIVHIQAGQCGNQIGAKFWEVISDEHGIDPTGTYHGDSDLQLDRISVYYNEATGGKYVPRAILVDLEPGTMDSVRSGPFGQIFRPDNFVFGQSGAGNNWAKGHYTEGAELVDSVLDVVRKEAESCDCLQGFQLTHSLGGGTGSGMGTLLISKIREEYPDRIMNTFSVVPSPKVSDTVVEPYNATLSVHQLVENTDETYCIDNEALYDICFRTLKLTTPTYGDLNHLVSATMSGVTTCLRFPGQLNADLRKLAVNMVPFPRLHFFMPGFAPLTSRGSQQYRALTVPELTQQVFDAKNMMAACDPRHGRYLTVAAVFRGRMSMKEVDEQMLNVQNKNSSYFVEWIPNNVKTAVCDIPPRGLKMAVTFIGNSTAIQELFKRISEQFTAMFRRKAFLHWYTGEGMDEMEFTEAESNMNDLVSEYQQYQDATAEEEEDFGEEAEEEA

As usually defined, the IC50 is the concentration at which inhibition is half-maximal. On to `Cc1ccc(Cl)cc1N1CCN(C(=O)c2ccc(Br)c([N+](=O)[O-])c2)CC1`, for which, in experiment [1], the IC50 was 55 nM. For the same compound, in the experiment on 518T2 [2], the “beta-tubulin binding (probe competition, active/inactive)” value was “Active”. For the same compound, the Activity in the experiment filed under Bos taurus [3] turned out to be 80%. Besides, the outcome in the experiment with 518T2 [4] was Active. In the experiment on 518T2 [5], the inhibition entry was “inactive”. Further, in experiment [6], the outcome was inactive.
With `O=C(c1ccc(Cl)c([N+](=O)[O-])c1)N1CCN(c2cccc(Br)c2)CC1`, the IC50 in experiment [1] came out at 866 nM. The “beta-tubulin binding (probe competition, active/inactive)” value in the experiment with 518T2 [2] was “Active”.
With `C#CCOc1cccc(N2CCN(C(=O)c3ccc(C)c([N+](=O)[O-])c3)CC2)c1`, the IC50 in experiment [1] was 13000 nM. The outcome with 518T2 [7] and in the experiment on 518T2 [8] was inactive.
`O=C(c1cccc([N+](=O)[O-])c1)N1CCN(c2ccccc2)CC1`: the result in the experiment with 319N1 was inactive.
Take `Cc1ccc(Cl)cc1N1CCN(C(=O)c2ccc(OC(F)(F)F)c([N+](=O)[O-])c2)CC1`: in experiment [1], the IC50 was found to be 20 nM.
On to `C#CCOc1cccc(N2CCN(C(=O)c3ccc(Cl)c([N+](=O)[O-])c3)CC2)c1`, for which, in experiment [1], the IC50 is 1190 nM. The result (in the experiment on 518T2 [7]; in experiment [9]; in experiment [10]; in the experiment on 518T2 [8]) was Active.
Regarding `Cc1ccc(Cl)cc1N1CCN(C(=O)c2ccc(I)c([N+](=O)[O-])c2)CC1`, the “beta-tubulin binding (probe competition, active/inactive)” value with 518T2 [2] was “Active”.
On to `Cc1ccc(Cl)cc1N1CCN(C(=O)c2ccc(Cl)c([N+](=O)[O-])c2)CC1`, for which, in the experiment with 518T2 [2], the “beta-tubulin binding (probe competition, active/inactive)” value was “Active”. In experiment [11], the IC50 came to 1480 nM.
Consider `O=C(c1ccc(Cl)c([N+](=O)[O-])c1)N1CCN(c2ccc(F)cc2F)CC1`, for which the IC50 in experiment [1] was determined as 24700 nM.
For the compound `Cc1ccc(Cl)cc1N1CCN(C(=O)c2ccc([N+](=O)[O-])c(Cl)c2)CC1`, the IC50 in [1] stood at 4680 nM.
Consider `COc1cc2c(c(OC)c1OC)-c1ccc(OC)c(=O)cc1[C@@H](NC(C)=O)CC2`, for which the outcome with 518T2 [4] was Active. Moreover, the inhibition entry in the experiment with 518T2 [12] is “Dose-dependent effect”.
Turning to `Cc1ccc(Cl)cc1N1CCN(C(=O)c2cc(Cl)cc([N+](=O)[O-])c2)CC1`, the IC50 in experiment [1] was 4870 nM.
For the compound `O=C(c1ccc(Cl)c([N+](=O)[O-])c1)N1CCN(c2ccc(F)cc2)CC1`, the IC50 in experiment [1] was 21000 nM.
Turning to `Cc1ccc(C)c(N2CCN(C(=O)c3ccc(Cl)c([N+](=O)[O-])c3)CC2)c1`, the IC50 in [1] was 1040 nM.
Take `COc1cc(OC)cc(N2CCN(C(=O)c3ccc(C=O)c([N+](=O)[O-])c3)CC2)c1`: in experiment [1], the IC50 stood at 127 nM. Further, in the experiment filed under Bos taurus [13], the result was Active. Besides, the Activity in experiment [14] was 0.31 um/min; in experiment [15] it was 0.67 um/min; in experiment [16], “Dose-dependent effect”.
For `COC(=O)c1c(C)oc2ccc(NS(=O)(=O)c3ccc(Cl)c([N+](=O)[O-])c3)cc12`, the IC50 worked out at 2800 nM in experiment [1] and 7570 nM in experiment [11]. Also, in the experiment on 518T2 [12], the inhibition result is “Dose-dependent effect”.

Values taken from ChEMBL document CHEMBL4699638, “A Multipronged Approach Establishes Covalent Modification of β-Tubulin as the Mode of Action of Benzamide Anti-cancer Toxins” (J Med Chem, 2020).
